An excerpt weighted towards active compounds, which were near 2.4% of everything screened.
HMGR II inh: inhibitors of E. faecalis class II HMGR, primary screen, biochemical, Enterococcus faecalis; HMG-CoA reductase (Enterococcus faecalis, mvaE); purified E. faecalis HMGR, NADPH absorbance 340 nm kinetic; inhibition, % at 10 µM; hit rate 0.41% among 190,000;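 active = inhibition above a set limit, the median over all tested compounds plus 3 SD, cut at about 9.5% in these data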;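 note: enzyme runs in reverse so mevalonate oxidation gives rising NADPH absorbance; 0% = complete reaction with DMSO and 100% = background rate lacking mevalonate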
Arbovirus inh: antivirals against arbovirus infection, primary screen, cell-based, full library, 10K replicate subset; inhibition, % at 10 µM; AID 1251, 2008; arbovirus infection cell-based antiviral screen; hit rate 0.37% among 200,000; in the data active = inhibition above about 30%
Rad51 HR inh: human RAD51 strand exchange inhibitors, primary screen, biochemical, fluorescence; DNA repair protein RAD51 homolog 1 (Homo sapiens), Q06609; hRad51 DNA strand exchange, fluorescence dequenching; inhibition, % at 10 µM; hit rate 0.085% among 200,000; AID 1385, 2008;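 active = inhibition above 40% at the single screening dose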;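 note: 0% = DMSO control wells and 100% = blanks with heterologous ssDNA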
Target sequence (Q06609 whole entry, looked up): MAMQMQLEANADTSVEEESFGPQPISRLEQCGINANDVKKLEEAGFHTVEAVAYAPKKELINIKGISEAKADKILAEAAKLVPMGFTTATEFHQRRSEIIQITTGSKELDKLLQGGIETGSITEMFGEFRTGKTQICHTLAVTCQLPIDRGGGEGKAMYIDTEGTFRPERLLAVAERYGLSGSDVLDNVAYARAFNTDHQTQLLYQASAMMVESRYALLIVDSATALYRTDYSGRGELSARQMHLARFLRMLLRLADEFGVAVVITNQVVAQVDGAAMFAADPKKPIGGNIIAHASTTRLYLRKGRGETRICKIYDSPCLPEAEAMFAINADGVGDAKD
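Material: Human Rad51 nucleoprotein filaments preassembled on unlabelled ssDNA | Also added: Labelled 47-mer dsDNA for strand exchange | Dosing: Single dose, 10 µM final compound | Schedule: 30-min compound preincubation and 15-min exchange, both room temperature | Technique: Fluorescence dequenching at 485/520 nm | Measure: Percent inhibition relative to plate controls and blanks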
BB579 growth dn: growth inhibitors of yeast BB579 in restrictive medium, primary screen, yeast lifespan-shortening project, S. cerevisiae. OD615, 48 h. inhibition, % at 10 µM. hit rate 0.51% among 140,000. AID 804, 2007;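 active = inhibition above a set limit, 3 SD over the mean compound inhibition, cut at about 44% in these data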
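Detection: OD615 turbidity measurement; Material: Saccharomyces cerevisiae DeaD strain BB579, replicative lifespan model yeast; Timing: 48 h exposure, 30 °C; Doses: single 10 µM dose; Medium: CSMM-D restrictive synthetic medium containing dextrose (glucose); Controls: amphotericin B at 10 µg/mL as positive control.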
Measles CPE: compounds protecting cells from measles virus cytopathic effect, primary screen, measles RdRp inhibitor project, single point, MLSMR library, absorbance. Measles virus-infected cells, CPE protection. protection (pct of control), % at 4 µM. hit rate 1.5% among 140,000; in the data active = protection mostly above about 24%, no sharp cut-off; inactive = mostly below about 26%
Yeast life ext: compounds extending yeast replicative lifespan, primary screen, S. cerevisiae, OD615; inhibition of the nicotinamide effect, % at 10 µM; S. cerevisiae growth with nicotinamide; deaD strain in restrictive glucose medium; hit rate 0.68% among 130,000; AID 775, 2007;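 active = inhibition above a set limit, placed 3 SD over the median of all compounds, cut at about 26% in these data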;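 note: 0% = nicotinamide-treated wells and 100% = cells grown without nicotinamide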
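assay system = DeaD-strain S. cerevisiae | measured by = absorbance at 615 nm | probe or stimulus = nicotinamide 1.5 mM | buffer or medium = CSMM-D glucose medium, restrictive | times = 48 h at 30 °C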
* = called active by the depositor.

Screening O=C(c1ccc(CN2CCOCC2)cc1)N1CCN(Cc2ccccc2)CC1 returned HMGR II inh 4, Arbovirus inh -1, Rad51 HR inh 3, BB579 growth dn -21, Measles CPE 44* and Yeast life ext -6.
`OCc1nc2ccccc2n1CC(O)COc1ccccc1` (configuration not stated) gave HMGR II inh -2, Arbovirus inh 4, Rad51 HR inh -9, BB579 growth dn -36, Measles CPE 29* and Yeast life ext -11.
Cc1ccc(C(=O)NC2(C(Cl)Cl)N=C(c3ccccc3)N=C2N)cc1 (configuration not stated) was read as HMGR II inh 9.7*, Arbovirus inh 0 and Rad51 HR inh 1.
Screening O=C(Nc1ccccc1C(=O)O)c1cccc(F)c1 returned Rad51 HR inh 7.
Screening O=C(NNC(=O)C(O)(c1ccccc1)c1ccccc1)C1CC1 returned HMGR II inh 11* and Arbovirus inh 3.
For COCc1ccc(O)c2ncccc12 the results were HMGR II inh -4, Arbovirus inh -8, Rad51 HR inh -1, BB579 growth dn -61, Measles CPE 39 and Yeast life ext -3.
Cc1ccc(C(=O)N/C(=C\c2sccc2C)C(=O)NCc2ccco2)cc1 was read as HMGR II inh -4, Arbovirus inh -4, Rad51 HR inh 3, BB579 growth dn 0, Measles CPE 61* and Yeast life ext -14.
`Cn1cc([N+](=O)[O-])c(C(=O)NCc2cc3cc(Cl)ccc3[nH]2)n1` gave HMGR II inh -5, Arbovirus inh 35*, Rad51 HR inh 21, BB579 growth dn -43, Measles CPE 9 and Yeast life ext -5.
O=C(NC1CCCCC1)Sc1ccc(Cl)cc1 was read as HMGR II inh -8, Arbovirus inh -17, Rad51 HR inh 5, BB579 growth dn 52*, Measles CPE 7 and Yeast life ext -19.
Cc1cc(C)c(S(=O)(=O)Nc2cccc(S(=O)(=O)NC3=NCCC3)c2)c(C)c1 was read as HMGR II inh -5, Arbovirus inh 10 and Rad51 HR inh -5.
For Cc1cccc(C(=O)NC(=S)NNC(=O)c2cccs2)c1 the results were HMGR II inh -2, Arbovirus inh -17, Rad51 HR inh 2, BB579 growth dn 49*, Measles CPE 4 and Yeast life ext 10.
`CC(=O)NCCn1c(SCC(=O)NCC2CCCO2)nc2ccccc2c1=O` (configuration not stated) gave HMGR II inh 0, Arbovirus inh 2, Rad51 HR inh 8, BB579 growth dn -9, Measles CPE 52* and Yeast life ext 8.
`CCNC(=S)SCCOc1ccc(C)cc1` gave HMGR II inh 0, Arbovirus inh -8, Rad51 HR inh -1, BB579 growth dn -2, Measles CPE 5 and Yeast life ext -9.
For N#CCC(=O)NNC(=S)Nc1ccccc1C(F)(F)F the results were HMGR II inh -6, Arbovirus inh -6 and Rad51 HR inh 41*.
For COc1ccccc1C(=O)Oc1cc(N)n(S(=O)(=O)c2ccc(C)cc2)n1 the results were HMGR II inh 2, Arbovirus inh 1, Rad51 HR inh -6, BB579 growth dn -6, Measles CPE 3 and Yeast life ext 45*.
COC(=O)c1ccc(C(=O)OC)c(-n2c(=O)c3ccccc3c3ccccc3c2=O)c1 was read as HMGR II inh -5, Arbovirus inh -2, Rad51 HR inh 0, BB579 growth dn -17, Measles CPE 4 and Yeast life ext 15.
`O=C(c1ccc(Cl)cc1)N1CCC(O)(CSc2ccc(Cl)cc2Cl)CC1` gave HMGR II inh -1, Arbovirus inh -41, BB579 growth dn -20, Measles CPE 1 and Yeast life ext -2.
Screening O=C(CN1CCC(n2nnc3cc(C(F)(F)F)ccc32)CC1)N1CCc2ccccc21 returned HMGR II inh -1, Arbovirus inh -1, Rad51 HR inh -2, BB579 growth dn -29, Measles CPE 30 and Yeast life ext 40*.
For Cc1ccc2occ(-c3nn[nH]n3)c(=O)c2c1 the results were HMGR II inh -1, Arbovirus inh 9, Rad51 HR inh 7, BB579 growth dn 6, Measles CPE 7 and Yeast life ext 14.
COC(=O)c1cc(C(=O)NCc2ccccc2)c(=O)[nH]c1C was read as HMGR II inh -6, Arbovirus inh -28 and Rad51 HR inh 36.
Screening O=C(Nc1nc(=S)ss1)c1ccc(Cl)cc1Cl returned HMGR II inh 1, Arbovirus inh -5, Rad51 HR inh -9, BB579 growth dn -18, Measles CPE 13 and Yeast life ext -9.
`CCCn1c(=O)c(C(=O)NNS(=O)(=O)c2ccc(Cl)cc2)c(O)c2ccccc21` gave HMGR II inh -3, Arbovirus inh -27, Rad51 HR inh 0, BB579 growth dn -15, Measles CPE 11 and Yeast life ext 27*.
Screening O=C(O)c1cc(-c2ccc(N3CCOCC3)cc2)nn1-c1ccc(F)cc1F returned HMGR II inh -12, Arbovirus inh 2, Rad51 HR inh 2, BB579 growth dn 15, Measles CPE 2 and Yeast life ext -7.
CC1Nc2nc(N(C)C)[nH]c(=O)c2NC1C (configuration not stated) was read as HMGR II inh -4, Arbovirus inh 11, Rad51 HR inh 6, BB579 growth dn -15, Measles CPE 3 and Yeast life ext 6.
Screening O=C(O)CCn1c(SCc2cccc3ccccc23)nc2ccccc21 returned HMGR II inh -9, Arbovirus inh 2, Rad51 HR inh -13, BB579 growth dn -28, Measles CPE 29* and Yeast life ext -9.
C=CCC1(O)C(=O)N2C(=C1C(=O)OCC)c1ccc3ccccc3c1CC2(C)C (configuration not stated) was read as HMGR II inh -5, Arbovirus inh -8, BB579 growth dn -12, Measles CPE 61* and Yeast life ext 2.
CCSC1=N/C(=C\c2ccccc2)C(=O)N1c1ccc(OC)cc1 was read as HMGR II inh -5, Arbovirus inh -9 and Rad51 HR inh 13.
`O=c1cc(-c2c(F)c(F)c(F)c(F)c2F)oc2ccccc12` gave HMGR II inh 1, Arbovirus inh 12, Rad51 HR inh -2, BB579 growth dn 6, Measles CPE 4 and Yeast life ext -14.
